Laboratory results taken from ChEMBL document CHEMBL5356993, “Novel pyrazolo[3,4-d]pyrimidine derivatives: design, synthesis, anticancer evaluation, VEGFR-2 inhibition, and antiangiogenic activity” (RSC Med Chem, 2023).

How the values were obtained:
Assay type in all cases: functional
Settings in all cases: read-out: GI
NCI-H460 = assay: Antiproliferative activity against human NCI-H460 cells assessed as cell growth inhibition at 10 uM incubated for 48 hrs by SRB assay relative to control
HCT-116 = assay: Antiproliferative activity against human HCT-116 cells assessed as cell growth inhibition at 10 uM incubated for 48 hrs by SRB assay relative to control
HOP-62 = assay: Antiproliferative activity against human HOP-62 cells assessed as cell growth inhibition at 10 uM incubated for 48 hrs by SRB assay relative to control
CCRF-CEM = assay: Antiproliferative activity against human CCRF-CEM cells assessed as cell growth inhibition at 10 uM incubated for 48 hrs by SRB assay relative to control
Procedure, shortened: (§1)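 Cells plated in 96-well plates at […] cells/well and preincubated 24 h at 37 °C, 5% CO2. Time-zero plates were TCA-fixed. Compound was diluted in medium with 50 µg/mL gentamicin and cells exposed for 48 h. Adherent cells fixed with 10% final TCA; suspension cells with 16% final TCA. Plates stained with 0.4% SRB in 1% acetic acid, dye solubilized in 10 mM Trizma, absorbance read at 515 nm. Percent growth calculated against time-zero and control.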

T47D = assay: Antiproliferative activity against human T47D cells assessed as cell growth inhibition at 10 uM incubated for 48 hrs by SRB assay relative to control
Procedure, shortened: (§2)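 Cells pre-incubated 24 h at 37°C, 5% CO2, then exposed to compound (DMSO stock diluted in medium with 50 µg/mL gentamicin) for 48 h. Adherent cells fixed with cold TCA (final 10%, 60 min, 4°C); suspension cells fixed with 16% TCA final. Stained with 0.4% SRB in 1% acetic acid for 10 min, dye solubilized in 10 mM Trizma base, absorbance read at 515 nm. Growth calculated against time-zero and untreated control plates.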

NCI/ADR-RES = assay: Antiproliferative activity against human NCI-ADR-RES cells assessed as cell growth inhibition at 10 uM incubated for 48 hrs by SRB assay relative to control
HCC 2998 = assay: Antiproliferative activity against human HCC 2998 cells assessed as cell growth inhibition at 10 uM incubated for 48 hrs by SRB assay relative to control
SK-MEL-5 = assay: Antiproliferative activity against human SK-MEL-5 cells assessed as cell growth inhibition at 10 uM incubated for 48 hrs by SRB assay relative to control; procedure, shortened: as §1
MDA-MB-468 = assay: Antiproliferative activity against human MDA-MB-468 cells assessed as cell growth inhibition at 10 uM incubated for 48 hrs by SRB assay relative to control
SK-MEL-28 = assay: Antiproliferative activity against human SK-MEL-28 cells assessed as cell growth inhibition at 10 uM incubated for 48 hrs by SRB assay relative to control; procedure, shortened: as §1
SN12C = assay: Antiproliferative activity against human SN12C cells assessed as cell growth inhibition at 10 uM incubated for 48 hrs by SRB assay relative to control
NCI-H522 = assay: Antiproliferative activity against human NCI-H522 cells assessed as cell growth inhibition at 10 uM incubated for 48 hrs by SRB assay relative to control; procedure, shortened: as §1
786-0 = assay: Antiproliferative activity against human 786-0 cells assessed as cell growth inhibition at 10 uM incubated for 48 hrs by SRB assay relative to control
Hs-578T = assay: Antiproliferative activity against human Hs-578T cells assessed as cell growth inhibition at 10 uM incubated for 48 hrs by SRB assay relative to control; procedure, shortened: as §1
PC-3 = assay: Antiproliferative activity against human PC-3 cells assessed as cell growth inhibition at 10 uM incubated for 48 hrs by SRB assay relative to control
OVCAR-3 = assay: Antiproliferative activity against human OVCAR-3 cells assessed as cell growth inhibition at 10 uM incubated for 48 hrs by SRB assay relative to control; procedure, shortened: as §1
IGROV-1 = assay: Antiproliferative activity against human IGROV-1 cells assessed as cell growth inhibition at 10 uM incubated for 48 hrs by SRB assay relative to control
MCF7 = assay: Antiproliferative activity against human MCF7 cells assessed as cell growth inhibition at 10 uM incubated for 48 hrs by SRB assay relative to control
SK-OV-3 = assay: Antiproliferative activity against human SK-OV-3 cells assessed as cell growth inhibition at 10 uM incubated for 48 hrs by SRB assay relative to control; procedure, shortened: as §1
SF-268 = assay: Antiproliferative activity against human SF-268 cells assessed as cell growth inhibition at 10 uM incubated for 48 hrs by SRB assay relative to control
NCI-H226 = assay: Antiproliferative activity against human NCI-H226 cells assessed as cell growth inhibition at 10 uM incubated for 48 hrs by SRB assay relative to control; procedure, shortened: as §1
TK-10 = assay: Antiproliferative activity against human TK-10 cells assessed as cell growth inhibition at 10 uM incubated for 48 hrs by SRB assay relative to control; procedure, shortened: as §2
NCI-H23 = assay: Antiproliferative activity against human NCI-H23 cells assessed as cell growth inhibition at 10 uM incubated for 48 hrs by SRB assay relative to control
NCI-H322M = assay: Antiproliferative activity against human NCI-H322M cells assessed as cell growth inhibition at 10 uM incubated for 48 hrs by SRB assay relative to control
OVCAR-8 = assay: Antiproliferative activity against human OVCAR-8 cells assessed as cell growth inhibition at 10 uM incubated for 48 hrs by SRB assay relative to control

| SMILES | inhibition of growth at 10 µM (NCI-H460) [%] | inhibition of growth at 10 µM (HCT-116) [%] | inhibition of growth at 10 µM (HOP-62) [%] | inhibition of growth at 10 µM (CCRF-CEM) [%] | inhibition of growth at 10 µM (T47D) [%] | inhibition of growth at 10 µM (NCI/ADR-RES) [%] | inhibition of growth at 10 µM (HCC 2998) [%] | inhibition of growth at 10 µM (SK-MEL-5) [%] | inhibition of growth at 10 µM (MDA-MB-468) [%] | inhibition of growth at 10 µM (SK-MEL-28) [%] | inhibition of growth at 10 µM (SN12C) [%] | inhibition of growth at 10 µM (NCI-H522) [%] | inhibition of growth at 10 µM (786-0) [%] | inhibition of growth at 10 µM (Hs-578T) [%] | inhibition of growth at 10 µM (PC-3) [%] | inhibition of growth at 10 µM (OVCAR-3) [%] | inhibition of growth at 10 µM (IGROV-1) [%] | inhibition of growth at 10 µM (MCF7) [%] | inhibition of growth at 10 µM (SK-OV-3) [%] | inhibition of growth at 10 µM (SF-268) [%] | further results |
| --- | --- | --- | --- | --- | --- | --- | --- | --- | --- | --- | --- | --- | --- | --- | --- | --- | --- | --- | --- | --- | --- |
| Cc1nc2c(cnn2-c2ccccc2)c(=O)n1-c1ccc(N2C(=O)C=CC2=O)cc1 | < 15 | < 15 | < 15 | 32.2 | < 15 | < 15 | < 15 | < 15 | 18.6 | < 15 | < 15 | < 15 | < 15 | < 15 | < 15 | < 15 | < 15 | < 15 | < 15 | < 15 | inhibition of growth at 10 µM (NCI-H226): < 15%; inhibition of growth at 10 µM (TK-10): < 15%; inhibition of growth at 10 µM (NCI-H23): < 15%; inhibition of growth at 10 µM (NCI-H322M): < 15%; inhibition of growth at 10 µM (OVCAR-8): < 15% |
| COc1ccc(/C=C/C(=O)c2ccc(-n3c(C)nc4c(cnn4-c4ccccc4)c3=O)cc2)cc1 | < 15 | 90.3 | 19.5 | 53.6 | 65.3 | 37.6 | < 15 | 72.3 | 88.7 | < 15 | 18.4 | 42.6 | 15.4 | < 15 | 34.9 | 39 | < 15 | 91.7 | < 15 | < 15 | inhibition of growth at 10 µM (NCI-H226): 29.4%; inhibition of growth at 10 µM (TK-10): < 15%; inhibition of growth at 10 µM (NCI-H23): 27.6%; inhibition of growth at 10 µM (NCI-H322M): < 15%; inhibition of growth at 10 µM (OVCAR-8): 16.6% |
| Cc1nc2c(cnn2-c2ccccc2)c(=O)n1-c1ccc(NC(=O)c2ccc([N+](=O)[O-])cc2)cc1 | 26.4 | 55.6 | < 15 | 52.5 | 66.5 | 47.2 | < 15 | 82.4 | 68.6 | 18.2 | 29 | 38.9 | 16.3 | 23.1 | 33.7 | < 15 | 31.1 | 56.7 | < 15 | < 15 | inhibition of growth at 10 µM (NCI-H226): 50.8%; inhibition of growth at 10 µM (TK-10): 31.5%; inhibition of growth at 10 µM (NCI-H23): 50.6%; inhibition of growth at 10 µM (NCI-H322M): 17.2%; inhibition of growth at 10 µM (OVCAR-8): 34.1% |
| Cc1nc2c(cnn2-c2ccccc2)c(=O)n1-c1ccc(/N=C2\C(=O)Nc3ccccc32)cc1 | < 15 | 17.9 | < 15 | 37.8 | 38.3 | < 15 | < 15 | 42.9 | 51.4 | < 15 | 37.3 | 16.8 | < 15 | 17.6 | 24 | 24.3 | 34.7 | 33.7 | 19.6 | < 15 | inhibition of growth at 10 µM (NCI-H226): 24.7%; inhibition of growth at 10 µM (TK-10): < 15%; inhibition of growth at 10 µM (NCI-H23): 30.7%; inhibition of growth at 10 µM (NCI-H322M): < 15%; inhibition of growth at 10 µM (OVCAR-8): 24.8% |
| Cc1nc2c(cnn2-c2ccccc2)c(=O)n1-c1ccc(NC(=O)c2ccco2)cc1 | < 15 | < 15 | < 15 | 23.6 | 34 | < 15 | < 15 | 23.1 | 37.3 | < 15 | < 15 | < 15 | < 15 | < 15 | < 15 | < 15 | < 15 | 23.4 | < 15 | < 15 | inhibition of growth at 10 µM (NCI-H226): < 15%; inhibition of growth at 10 µM (TK-10): < 15%; inhibition of growth at 10 µM (NCI-H23): < 15%; inhibition of growth at 10 µM (NCI-H322M): < 15%; inhibition of growth at 10 µM (OVCAR-8): < 15% |
| Cc1nc2c(cnn2-c2ccccc2)c(=O)n1-c1ccc(N2C(=O)c3ccccc3C2=O)cc1 | < 15 | < 15 | < 15 | < 15 | < 15 | < 15 | < 15 | < 15 | < 15 | < 15 | < 15 | < 15 | < 15 | < 15 | < 15 | < 15 | < 15 | < 15 | < 15 | < 15 | inhibition of growth at 10 µM (NCI-H226): < 15%; inhibition of growth at 10 µM (TK-10): < 15%; inhibition of growth at 10 µM (NCI-H23): < 15%; inhibition of growth at 10 µM (NCI-H322M): < 15%; inhibition of growth at 10 µM (OVCAR-8): < 15% |
| CC(=O)Nc1ccc(-n2c(C)nc3c(cnn3-c3ccccc3)c2=O)cc1 | < 15 | 28.9 | < 15 | 30.8 | < 15 | < 15 | < 15 | 77.4 | < 15 | < 15 | 26.1 | 25 | < 15 | < 15 | 30.3 | < 15 | < 15 | 44.4 | < 15 | < 15 | inhibition of growth at 10 µM (NCI-H226): 33.5%; inhibition of growth at 10 µM (TK-10): 20.4%; inhibition of growth at 10 µM (NCI-H23): 31.7%; inhibition of growth at 10 µM (NCI-H322M): < 15%; inhibition of growth at 10 µM (OVCAR-8): 20% |
